Bioassay records as filed in PubChem BioAssay.
Rows were chosen to be rich in hits. Some 3.1% of all compounds tested hit in one or more screens of this group.
KCNQ1 block: inhibitors of human KCNQ1 channel, primary screen, cell-based, thallium flux, high-throughput | Potassium voltage-gated channel subfamily KQT member 1 (Homo sapiens), P51787 | 310,000 compounds, 1.3% hits | B-score at 10 µM | CHO-K1 KCNQ1, FluxOR thallium flux fluorescence; active compounds read high | AID 2642, 2010;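 active means compounds whose thallium flux B-score, printed positive for inhibition, exceeds three library SD while starting fluorescence stays within three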;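 further: channel opened by potassium depolarization with thallium stimulus after 20 min compound exposure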
KCNQ1 act: potentiators or activators of KCNQ1 channel, primary screen, cell-based, thallium flux, high-throughput | B-score at 10 µM | CHO-K1 KCNQ1, thallium flux FluxOR fluorescence; active compounds read high | Potassium voltage-gated channel subfamily KQT member 1 (Homo sapiens), P51787 | 310,000 compounds, 0.35% hits;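 active means fluorescence ratio B-score, a plate-corrected score, at least three library SD, with initial intensity B-score within 5 SD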
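Material: CHO-K1 cells stably expressing KCNQ1. Medium: assay buffer for compound exposure, DMSO matched across wells. Reagent: K+/Tl+ depolarizing stimulus. Compound dosing: single-concentration screen. Times: 37 °C overnight plating, 90-min dark dye load, 20-min compound pretreatment. Technique: FluxOR Tl+ flux fluorescence.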
KCNK3 block: human KCNK3 channel inhibitors, primary screen, CHO cells, FluxOR thallium flux, B-score | Potassium channel subfamily K member 3 (Homo sapiens), O14649 | FluxOR fluorescence; active compounds read low | B-score at 10 µM | 340,000 compounds, 0.84% hits | AID 602410, 2012;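 active means B-score under library mean minus 4 SD, starting fluorescence ratio at most library mean plus 5 SD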;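 further: more negative B-score means stronger inhibition of thallium flux through KCNK3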
Target sequence (O14649 whole entry, looked up): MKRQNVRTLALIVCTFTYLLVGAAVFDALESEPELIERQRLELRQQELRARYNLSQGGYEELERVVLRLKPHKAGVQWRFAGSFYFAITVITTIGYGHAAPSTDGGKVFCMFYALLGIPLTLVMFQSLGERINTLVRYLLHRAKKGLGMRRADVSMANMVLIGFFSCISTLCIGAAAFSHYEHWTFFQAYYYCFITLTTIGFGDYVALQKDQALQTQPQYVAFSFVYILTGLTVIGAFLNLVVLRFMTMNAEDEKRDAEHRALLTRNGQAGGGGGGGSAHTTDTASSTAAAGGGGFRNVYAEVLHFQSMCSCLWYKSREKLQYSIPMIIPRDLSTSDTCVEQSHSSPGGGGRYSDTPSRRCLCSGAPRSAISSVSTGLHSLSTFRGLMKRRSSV
KCNK9 block: KCNK9 potassium channel inhibitors, primary screen, HEK293 cells, thallium flux. Potassium channel subfamily K member 9 (Homo sapiens), Q9NPC2. FluxOR thallium flux fluorescence; active compounds read low. B-score at 10 µM. 310,000 compounds, 1.2% hits. AID 488922, 2010;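 active means ratio B-score over 3 SD below the library mean, with starting fluorescence within 5 SD of its mean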;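 further: negative B-score means less thallium flux so channel inhibition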
Target sequence (Q9NPC2 whole entry, looked up): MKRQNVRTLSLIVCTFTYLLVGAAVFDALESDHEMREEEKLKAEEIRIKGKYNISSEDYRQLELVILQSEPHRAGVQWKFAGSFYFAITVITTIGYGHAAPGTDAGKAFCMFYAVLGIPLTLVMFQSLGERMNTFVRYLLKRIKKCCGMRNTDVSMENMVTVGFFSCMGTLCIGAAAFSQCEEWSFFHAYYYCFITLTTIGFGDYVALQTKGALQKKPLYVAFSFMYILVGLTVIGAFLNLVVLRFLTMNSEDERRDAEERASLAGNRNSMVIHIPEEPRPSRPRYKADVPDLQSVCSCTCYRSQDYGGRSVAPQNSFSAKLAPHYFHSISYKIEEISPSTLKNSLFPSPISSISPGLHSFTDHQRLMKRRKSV
hERG protect: hERG rescue from dofetilide block, primary screen, cell-based, CHO-hERG, FluxOR thallium flux, dofetilide IC70. dofetilide IC70 present. 310,000 compounds, 0.51% hits. activation (rescue from dofetilide block), less the hit threshold, % at 10 µM;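 active means activation above the mean of controls blocked by dofetilide plus 5 SD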;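 further: thallium influx through hERG after potassium depolarization seen as dye fluorescence rise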
KCNK9 block conf: KCNK9 potassium channel inhibitors, confirmation, HEK293 cells, thallium flux, duplicate; shares compounds with KCNK9 block; FluxOR thallium flux fluorescence; inhibition, % at 10 µM; 4,900 compounds, 43% hits; AID 492992, 2010;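 active means thallium signal inhibited by more than 5 SD of the compound-free buffer control wells, on both duplicate plates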
Kir2-1 spec: mouse Kir2.1 channel inhibition, confirmation, selectivity assay for KCNK9 modulator project, cell-based, HEK293, thallium flux; shares compounds with KCNK9 block; Kir2.1 cells, FluxOR thallium flux fluorescence; inhibition, % at 10 µM; AID 492993, 2010; 4,900 compounds, 4% hits;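 active means thallium signal drop more than 5 SD beyond the mean of the no-compound control wells, seen in both duplicate plates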;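 further: signal is fluorescence rise after thallium addition divided by baseline fluorescence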
KCNK9 uninduced: thallium flux in non-induced HEK293 cells, confirmation, counter-screen for KCNK9 inhibitor project, cell-based, second counter screen, non-induced KCNK9-HEK293. shares compounds with KCNK9 block. FluxOR thallium flux. inhibition, % at 10 µM. 4,900 compounds, 40% hits. AID 492997, 2010;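 active means thallium signal drop beyond 5 SD of the untreated control mean, on both duplicate plates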
Of the large screens only hits and unclear results are named; the others gave an inactive call (follow-up assays come after a bar, where shown).

COc1ccccc1N1CCN(C2CCCN(S(=O)(=O)c3ccc(C)cc3)C2)CC1 (configuration not stated)	none
c1ccc(-c2nc(NCc3ccco3)c3oc4ccccc4c3n2)cc1	KCNK9 block -8.7 | KCNK9 block conf 38% | Kir2-1 spec inactive | KCNK9 uninduced 35%
Oc1ccc(Cl)cc1CNCc1ccc(Cl)cc1	none (no result: KCNQ1 block, KCNQ1 act, KCNK9 block, hERG protect)
COCCn1nnnc1C(c1ccccc1OC)N1CCN(C(=O)c2ccco2)CC1 (configuration not stated)	none
CCOC(CCNC(=O)c1cn(CCOC)c(=O)c2c1c1ccccc1n2C)OCC	none
O=P(c1ccccc1)(c1ccccc1)c1cc(Br)cc(Br)c1OCCO	none
CC(C)CC(c1nnnn1C(C)C)N1CCN(c2cccc(Cl)c2)CC1 (configuration not stated)	KCNK9 block -9.9 | KCNK9 block conf 44% | Kir2-1 spec inactive | KCNK9 uninduced 40%
Cc1cccc(OCC(=O)Nc2ccc(S(=O)(=O)N3CCCC3)cc2)c1	none
Cc1cc(Br)ccc1NC(=O)c1ccco1	none
CC(C)(C)OC(=O)[C@H](Cc1ccccc1)NC(=O)c1nc[nH]c1C(=O)N1CCc2ccccc2C1	none | KCNK9 block conf inactive | Kir2-1 spec inactive | KCNK9 uninduced inactive
COc1ccc(C(c2nnnn2Cc2cccs2)N2CCN(c3ccccc3F)CC2)cc1 (configuration not stated)	KCNK9 block -12 | KCNK9 block conf 28% | Kir2-1 spec inactive | KCNK9 uninduced 38%
N#Cc1ccc(S(=O)(=O)N2CCN(Cc3cccs3)CC2)cc1	none (no result: KCNQ1 block, KCNQ1 act, KCNK9 block, hERG protect)
c1ccc(CSc2nnc(-c3sccc3-n3cccc3)o2)cc1	KCNK9 block -8.3 | KCNK9 block conf inactive | Kir2-1 spec inactive | KCNK9 uninduced 35%
COc1cccc(C(=O)OCC(=O)c2ccc(Br)s2)c1OC	none (no result: KCNQ1 block, KCNQ1 act, KCNK9 block, hERG protect)
O=C(CSc1nncn1-c1ccccc1)Nc1cc(F)ccc1F	none
COc1ccccc1OCCNC(=O)CCNS(=O)(=O)c1ccc(C)cc1	none (no result: KCNQ1 block, KCNQ1 act, KCNK9 block, hERG protect)
Cc1ccc(S(=O)(=O)c2nnn3c2nc(NC2CCN(Cc4ccccc4)CC2)c2ccccc23)cc1C	none
COc1cc(-c2nc(-c3ccc4c(c3)-c3ccccc3S4(=O)=O)c(-c3ccccc3)[nH]2)cc(OC)c1O	KCNQ1 block 6, KCNK3 block -10, KCNK9 block -16 | KCNK9 block conf 69% | Kir2-1 spec inactive | KCNK9 uninduced 28%
O=S(=O)(Nc1nc(-c2sccc2Cl)cs1)c1cc(Cl)ccc1Cl	KCNQ1 act 47, hERG protect 47 | KCNK9 block conf inactive | Kir2-1 spec inactive | KCNK9 uninduced inactive
COc1ccc(C(=O)C2CCCN(C(=O)c3ccc(F)cc3)C2)cc1OC (configuration not stated)	none
O=C(NCCO)C(=O)Nc1cc2c3c(c1)CCC(=O)N3CCC2	none
O=C1c2ccc(Cl)cc2S(=O)(=O)c2cccc(C(=O)N3CCC(Cc4ccccc4)CC3)c21	none (no result: KCNQ1 block, KCNQ1 act, KCNK9 block, hERG protect)
COc1ccc(S(=O)(=O)N2CCN(C/C=C/c3ccccc3)CC2)cc1F	none | KCNK9 block conf inactive | Kir2-1 spec inactive | KCNK9 uninduced inactive
CCCN(C(=O)Cc1c(C(=O)O)n(C)c2ccccc12)c1cccc(C)c1	none
O=S(=O)(NCCN1CCN(S(=O)(=O)c2ccccc2F)CC1)c1ccccc1F	none (no result: KCNQ1 block, KCNQ1 act, KCNK9 block, hERG protect)
COc1ccc(CN(CCCN2CCOCC2)C(=O)Nc2ccccc2)cc1OC	none
CCCCCCCOC1(c2ccccc2)OC(=O)c2ccccc21 (configuration not stated)	KCNK9 block -15.9 | KCNK9 block conf 69.5% | Kir2-1 spec inactive | KCNK9 uninduced 48.5%
CCC(C(=O)NC1CCCC1)N(Cc1ccc2c(c1)OCO2)C(=O)c1snc(C(N)=O)c1N (configuration not stated)	none
COc1ccc(-c2csc(NC(=O)C3COc4ccccc4O3)n2)cc1OC (configuration not stated)	KCNK3 block -10, KCNK9 block -16 | KCNK9 block conf 64% | Kir2-1 spec inactive | KCNK9 uninduced inactive
CCc1ccc2nc(SCC(=O)NCC3CCCO3)c(C#N)cc2c1 (configuration not stated)	none | KCNK9 block conf inactive | Kir2-1 spec inactive | KCNK9 uninduced inactive
O=C(/C=C/c1ccco1)Oc1cc(Br)cc(/C=N/NC(=O)c2ccccc2O)c1	KCNK9 block -14.2 | KCNK9 block conf 75.5% | Kir2-1 spec inactive | KCNK9 uninduced 37.5%
COc1ccc(C(=O)Nc2ccc(N3CCN(Cc4ccccc4)CC3)cc2)cc1	none
COc1cccc(C(=O)NCC(C)(C)SCc2ccc(F)cc2)c1	none | KCNK9 block conf inactive | Kir2-1 spec inactive | KCNK9 uninduced inactive
N#C/C(=C/c1ccc(CNC(=O)C(=O)Nc2cc(Cl)cc(Cl)c2)o1)C(=O)NCc1cccnc1	KCNK9 block -10 | KCNK9 block conf inactive | Kir2-1 spec inactive | KCNK9 uninduced inactive
CC/C(=N\NC(=S)Nc1ccc(OC)cc1)c1ccc(OC(F)F)cc1	none | KCNK9 block conf inactive | Kir2-1 spec inactive | KCNK9 uninduced inactive
Cc1cnc(=O)[nH]c1SCc1ccc(C(F)(F)F)cc1	none
Cc1nn(-c2ccccc2)c(N)c1Sc1cccc([N+](=O)[O-])c1	KCNK9 block -12.6 | KCNK9 block conf 66.5% | Kir2-1 spec inactive | KCNK9 uninduced 29.0%
Cc1cc(O)ccc1Nc1nc(-c2sc(N)nc2C)cs1	none
CC(C)Oc1ccc(C(=O)Nc2ccccc2N2CCCC2)cc1	KCNK9 block -14 | KCNK9 block conf 58% | Kir2-1 spec inactive | KCNK9 uninduced 29%
C=CC(=O)NCCCc1cc(C(C)(C)C)c(O)c(C(C)(C)C)c1	none | KCNK9 block conf inactive | Kir2-1 spec inactive | KCNK9 uninduced inactive
O=C(NCCc1ccccc1)c1cccc(N2CCCC2=O)c1	none
CN(C)CCCNc1c2ccccc2nc2ccccc12	none
CC(C)OC(=O)C(C#N)c1nc2ccccc2nc1N1CCCC1 (configuration not stated)	none
Cc1ccc(CNC(=O)c2ccc(CNS(=O)(=O)c3ccc4c(c3)C(C)(C)C(=O)N4C)cc2)o1	none | KCNK9 block conf inactive | Kir2-1 spec inactive | KCNK9 uninduced inactive
CCCCCc1ccc(OCCOCCn2c[n+](C)c3ccccc32)c(CCCCC)c1	KCNQ1 block 7, KCNK9 block -8.4 | KCNK9 block conf 53% | Kir2-1 spec 61% | KCNK9 uninduced inactive
